# Reference: ChEMBL document CHEMBL1148327, “Arylcyanoguanidines as activators of Kir6.2/SUR1K ATP channels and inhibitors of insulin release” (J Med Chem, 2004)
# Columns and labels:
# [1] = tested on: Beta-TC6; experiment: In vitro ability to inhibit glucose stimulated insulin release in beta-TC6 cells […]; assay type: functional, cell-based; conditions: Mus musculus
# [2] = tested on: Beta-TC6; experiment: In vitro efficacy to inhibit glucose stimulated insulin release in beta-TC6 cells […]; assay type: functional
# [3] = species: Rattus norvegicus; experiment: Relaxation of phenylephrine precontracted rat isolated aorta rings.; assay type: functional, organism-based
# [4] = tested on: Beta-TC3; experiment: Ability to repolarize beta-TC3 cell membrane potential; assay type: functional, cell-based, Rattus norvegicus; conditions: Mus musculus
# [5] = tested on: Beta-TC3; experiment: Ability to repolarize beta-TC3 cell membrane potential; Not significant; assay type: functional, cell-based, Rattus norvegicus
# [6] = species: Rattus norvegicus; experiment: Effect on insulin release from rat islets; assay type: functional, organism-based
# [7] = tested on: A10; experiment: Effect on membrane potential of mitochondria of A10 smooth muscle cells in rats; assay type: functional; conditions: Rattus norvegicus, read-out: ED50 (the source's name)
# [8] = tested on: HepG2; experiment: (§1) Maximum effect on glucose utilization in HepG2 cells expressed as % of full stimulation; assay type: functional, Rattus norvegicus; conditions: Homo sapiens
# Method in brief: (§2)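 HEP-G2 glucose oxidation: 2×10^4 cells/well incubated overnight at 37 °C, 5% CO2. Compounds diluted from 100× DMSO stocks into medium with 10 μCi/mL D-(5-3H)-glucose, in duplicate, 3 h at 37 °C. Lysed with 10% TCA; 3H-water separated by evaporation and counted. Mean ± SEM of three experiments.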
# [9] = tested on: Beta-TC3; experiment: Effect on membrane potential of mitochondria of beta-TC3 cells in rats; assay type: functional, Rattus norvegicus; conditions: Mus musculus, read-out: ED50 (the source's name)
# [10] = species: Rattus norvegicus; experiment: Efficacy on insulin release from rat islets; assay type: functional, organism-based
# [11] = tested on: HepG2; experiment: (§3) Effective concentration required for stimulation of glucose utilization in Hepatocytes (HEP-G2 cells); assay type: functional, cell-based, Rattus norvegicus; conditions: Homo sapiens; method in brief: as §2
# [12] = tested on: Beta-TC6; experiment: In vitro ability to inhibit glucose stimulated insulin release in beta-TC6 cells […]; Not active; assay type: functional, cell-based
# [13] = species: Rattus norvegicus; experiment: Effective concentration required relaxation of precontracted rat aorta ring; assay type: functional, organism-based
# [14] = tested on: Beta-TC3; experiment: Effect on membrane potential of mitochondria in beta-TC3 cells […]; assay type: functional; conditions: Mus musculus, read-out: ED50 (the source's name)
# [15] = tested on: A10; experiment: Effect on membrane potential of mitochondria in A10 smooth muscle cells from rats; assay type: functional; conditions: Rattus norvegicus, read-out: ED50 (the source's name)
# [16] = tested on: HepG2; experiment: as §1; assay type: functional; conditions: Homo sapiens; method in brief: as §2
# [17] = tested on: HepG2; experiment: as §3; assay type: functional, cell-based; conditions: Homo sapiens; method in brief: as §2
# [18] = species: Rattus norvegicus; experiment: Inhibitory effect on insulin release from rat islets; assay type: functional, organism-based
# [19] = species: Rattus norvegicus; experiment: Efficacy to inhibit insulin release from rat islets; assay type: functional, organism-based
SMILES,IC50 [1] [µM],IC50 [3] [µM],IC50 [4] [µM],IC50 [5],Efficacy [2] [%],also measured
CC(C)C(C)/N=C(\NC#N)Nc1cc(C(F)(F)F)cc(C(F)(F)F)c1 (stereo unspecified),5.2,17.6,5.5,,69,
CCC(C)(C)/N=C(\NC#N)Nc1cc(C(F)(F)F)cc(C(F)(F)F)c1,,,,Not Active,,IC50 [12]: Not Active
CC(C)/N=C(\NC#N)Nc1cc(Cl)cc(Cl)c1,,52,,Not Active,,IC50 [12]: Not Active
CC(C)CC/N=C(\NC#N)Nc1cccnc1,1.2,,,Not Active,23,
N#C/N=C(\Nc1cccnc1)NC1(c2cccc(Cl)c2)CCC1,,,,,,EC50 [13]: 113 µM
CC(C)CC/N=C(\NC#N)Nc1cc(F)cc(F)c1,,85,,Not Active,,IC50 [12]: Not Active
N#CN/C(=N\C1CCCC1)Nc1cc(C(F)(F)F)cc(C(F)(F)F)c1,5.45,> 300,4.7,,65,EC50 [14]: > 30 µM; EC50 [15]: 1 µM; Emax [16]: 95%; EC50 [17]: 10.4 µM; IC50 [18]: 1.24 µM; Efficacy [19]: 65%
N#CN/C(=N\C1(c2cccc(Cl)c2)CCC1)Nc1cc(C(F)(F)F)cc(C(F)(F)F)c1,2.8,,20,,66,
COc1cc(N/C(=N/C2CCCC2)NC#N)cc(C(F)(F)F)c1,,75,,Not Active,,IC50 [12]: Not Active

# More lines, main results first:
IC50 [1] [µM],IC50 [3] [µM],IC50 [4] [µM],IC50 [5],SMILES,Efficacy [2] [%],also measured
,,19,,CCC/N=C(\NC#N)Nc1cc(C(F)(F)F)cc(C(F)(F)F)c1,53,
> 100,0.8,,Not Active,CC(N/C(=N\C#N)Nc1ccncc1)C(C)(C)C (stereo unspecified) [PINACIDIL ANHYDROUS],,
4.2,,0.8,,CC(C)CC/N=C(\NC#N)Nc1cc(Cl)cc(Cl)c1,60,IC50 [6]: 3.8 µM; EC50 [7]: 2 µM; Emax [8]: 98%; EC50 [9]: > 30 µM; Efficacy [10]: 72%; EC50 [11]: 22 µM
,,4.7,,CC(C)CC/N=C(\NC#N)Nc1cc(C(F)(F)F)cc(C(F)(F)F)c1,77,
4.4,20.3,18,,C[C@@H](/N=C(\NC#N)Nc1cc(C(F)(F)F)cc(C(F)(F)F)c1)C(C)(C)C,68,
13.7,11.9,12,,C[C@H](/N=C(\NC#N)Nc1cc(C(F)(F)F)cc(C(F)(F)F)c1)C(C)(C)C,67,
39.8,,25,,C[C@H](/N=C(\NC#N)Nc1cc(Cl)cc(Cl)c1)c1ccccc1,27,
16.1,43.8,,Not Active,C[C@@H](/N=C(\NC#N)Nc1cc(Cl)cc(Cl)c1)c1ccccc1,22,
48.5,,24,,CCC(C)(C)/N=C(\NC#N)Nc1cc(Cl)cc(Cl)c1,32,
41.4,,,Not Active,CC(C)/N=C(\NC#N)Nc1cc(C(F)(F)F)cc(C(F)(F)F)c1,20,
28.7,75,12,,N#CN/C(=N\C1CCCC1)Nc1cc(Cl)cc(Cl)c1,18,
,12.8,13.7,,CC1=Nc2ccc(Cl)cc2S(=O)(=O)N1 [DIAZOXIDE],23,
